≈ marks a conversion by molar mass, not a printed value.
What was measured:
[1] = Inhibition of bovine phosphatase activity of calcineurin by microtitre method; parameters: species or system Bos taurus
Summary of the method: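 Bovine calcineurin assayed together with bovine calmodulin, using p-nitrophenyl phosphate as the phosphatase substrate.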

P388 = test: Cytotoxicity against mouse P388 cells; type: functional, cell-based
A549 = test: Cytotoxicity against human A549 cells; type: functional, cell-based
Caspase-3 = biological target: T1, Caspase-3 (Homo sapiens, UniProt P42574); test: Inhibition of peptidase activity of CPP32
T1 sequence (P42574 whole entry): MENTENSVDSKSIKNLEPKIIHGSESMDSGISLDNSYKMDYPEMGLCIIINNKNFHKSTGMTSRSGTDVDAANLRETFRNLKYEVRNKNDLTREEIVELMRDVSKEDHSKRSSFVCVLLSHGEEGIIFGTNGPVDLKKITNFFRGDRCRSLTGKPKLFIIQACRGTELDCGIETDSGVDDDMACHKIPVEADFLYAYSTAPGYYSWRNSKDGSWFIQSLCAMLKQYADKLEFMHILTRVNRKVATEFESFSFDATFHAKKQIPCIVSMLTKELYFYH

Row | IC50 [1] [µg/mL] | IC50 (Caspase-3) [µM] | Compound | IC50 (P388) [µg/mL] | IC50 (A549) [µg/mL]
1 | 0.55 (≈ 2.15 µM) | – | N=C1C(Cl)=C(N)C(=O)c2[nH]cc(C(O)CO)c21 (configuration not stated) [SECOBATZELLINE A] | 0.06 (≈ 0.235 µM) | 0.04 (≈ 0.156 µM)
2 | – | 25.8 | CC(=O)OCC(OC(C)=O)c1c[nH]c2c1C(=O)C(Cl)=C(N)C2=O (configuration not stated) [SECOBATZELLINE B DIACETATE] | 3.83 | 4.68
3 | 2.21 (≈ 8.61 µM) | – | NC1=C(Cl)C(=O)c2c(C(O)CO)c[nH]c2C1=O (configuration not stated) [SECOBATZELLINE B] | 1.22 (≈ 4.75 µM) | 2.86 (≈ 11.1 µM)
4 | – | 2.35 | CC(=O)OCC(OC(C)=O)c1c[nH]c2c1C(=N)C(Cl)=C(N)C2=O (configuration not stated) [SECOBATZELLINE A DIACETATE] | 0.01 | 0.12

— ChEMBL document CHEMBL1144101, “Secobatzellines A and B, two new enzyme inhibitors from a deep-water Caribbean sponge of the genus Batzella” (J Nat Prod, 1999)
